In ChEMBL document CHEMBL3259739, “Synthesis and structure-activity relationship of trisubstituted thiazoles as Cdc7 kinase inhibitors” (Eur J Med Chem, 2014):

Assays:
[1] = molecular target: Mast/stem cell growth factor receptor Kit (Homo sapiens) (UniProt P10721); assay: Inhibition of KIT (unknown origin) at 1 uM relative to control; values are per cent of control
[2] = molecular target: T1, Dual specificity mitogen-activated protein kinase kinase 5 (Homo sapiens) (UniProt Q13163); assay: Inhibition of MEK5 (unknown origin) at 1 uM relative to control; values are per cent of control
T1 sequence (whole entry): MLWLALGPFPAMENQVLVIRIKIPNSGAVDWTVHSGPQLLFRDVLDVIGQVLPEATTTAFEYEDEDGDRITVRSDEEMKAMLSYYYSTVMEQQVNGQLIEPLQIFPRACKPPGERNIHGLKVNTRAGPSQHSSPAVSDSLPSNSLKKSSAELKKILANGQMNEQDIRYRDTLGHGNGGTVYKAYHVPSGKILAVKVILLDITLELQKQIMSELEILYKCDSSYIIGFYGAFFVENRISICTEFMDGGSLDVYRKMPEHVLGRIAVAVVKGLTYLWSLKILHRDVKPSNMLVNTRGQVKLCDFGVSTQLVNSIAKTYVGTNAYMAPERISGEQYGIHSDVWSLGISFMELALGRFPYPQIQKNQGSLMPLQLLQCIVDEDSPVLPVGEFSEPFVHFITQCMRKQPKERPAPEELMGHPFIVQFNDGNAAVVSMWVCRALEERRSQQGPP

[3] = molecular target: Receptor-interacting serine/threonine-protein kinase 2 (Homo sapiens) (UniProt O43353); assay: Inhibition of RIPK2 (unknown origin) at 1 uM relative to control; settings: values are per cent of control
Outline: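 KinomeSCAN competitive binding panel of 100 kinases; compounds tested at 1 µM in duplicate; read-out is percent […] control.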

[4] = molecular target: Mitogen-activated protein kinase 14 (Homo sapiens) (UniProt Q16539); assay: Inhibition of p38-alpha (unknown origin) at 1 uM relative to control; values are per cent of control
[5] = molecular target: Ephrin type-A receptor 4 (Homo sapiens) (UniProt P54764); assay: Inhibition of EPHA4 (unknown origin) at 1 uM relative to control; values are per cent of control
[6] = molecular target: Serine/threonine-protein kinase B-raf (Homo sapiens) (UniProt P15056); assay: Inhibition of BRAF (unknown origin) at 1 uM relative to control; values are per cent of control
[7] = molecular target: Tyrosine-protein kinase ABL1 (Homo sapiens) (UniProt P00519); assay: Inhibition of phosphorylated ABL1 (unknown origin) at 1 uM relative to control; values are per cent of control
[8] = molecular target: Dual specificity tyrosine-phosphorylation-regulated kinase 1B (Homo sapiens) (UniProt Q9Y463); assay: Inhibition of DYRK1B (unknown origin) at 1 uM relative to control; values are per cent of control
[9] = molecular target: T2, Cyclin-G-associated kinase (Homo sapiens) (UniProt O14976); assay: Inhibition of GAK (unknown origin) at 1 uM relative to control; values are per cent of control
T2 sequence (whole entry): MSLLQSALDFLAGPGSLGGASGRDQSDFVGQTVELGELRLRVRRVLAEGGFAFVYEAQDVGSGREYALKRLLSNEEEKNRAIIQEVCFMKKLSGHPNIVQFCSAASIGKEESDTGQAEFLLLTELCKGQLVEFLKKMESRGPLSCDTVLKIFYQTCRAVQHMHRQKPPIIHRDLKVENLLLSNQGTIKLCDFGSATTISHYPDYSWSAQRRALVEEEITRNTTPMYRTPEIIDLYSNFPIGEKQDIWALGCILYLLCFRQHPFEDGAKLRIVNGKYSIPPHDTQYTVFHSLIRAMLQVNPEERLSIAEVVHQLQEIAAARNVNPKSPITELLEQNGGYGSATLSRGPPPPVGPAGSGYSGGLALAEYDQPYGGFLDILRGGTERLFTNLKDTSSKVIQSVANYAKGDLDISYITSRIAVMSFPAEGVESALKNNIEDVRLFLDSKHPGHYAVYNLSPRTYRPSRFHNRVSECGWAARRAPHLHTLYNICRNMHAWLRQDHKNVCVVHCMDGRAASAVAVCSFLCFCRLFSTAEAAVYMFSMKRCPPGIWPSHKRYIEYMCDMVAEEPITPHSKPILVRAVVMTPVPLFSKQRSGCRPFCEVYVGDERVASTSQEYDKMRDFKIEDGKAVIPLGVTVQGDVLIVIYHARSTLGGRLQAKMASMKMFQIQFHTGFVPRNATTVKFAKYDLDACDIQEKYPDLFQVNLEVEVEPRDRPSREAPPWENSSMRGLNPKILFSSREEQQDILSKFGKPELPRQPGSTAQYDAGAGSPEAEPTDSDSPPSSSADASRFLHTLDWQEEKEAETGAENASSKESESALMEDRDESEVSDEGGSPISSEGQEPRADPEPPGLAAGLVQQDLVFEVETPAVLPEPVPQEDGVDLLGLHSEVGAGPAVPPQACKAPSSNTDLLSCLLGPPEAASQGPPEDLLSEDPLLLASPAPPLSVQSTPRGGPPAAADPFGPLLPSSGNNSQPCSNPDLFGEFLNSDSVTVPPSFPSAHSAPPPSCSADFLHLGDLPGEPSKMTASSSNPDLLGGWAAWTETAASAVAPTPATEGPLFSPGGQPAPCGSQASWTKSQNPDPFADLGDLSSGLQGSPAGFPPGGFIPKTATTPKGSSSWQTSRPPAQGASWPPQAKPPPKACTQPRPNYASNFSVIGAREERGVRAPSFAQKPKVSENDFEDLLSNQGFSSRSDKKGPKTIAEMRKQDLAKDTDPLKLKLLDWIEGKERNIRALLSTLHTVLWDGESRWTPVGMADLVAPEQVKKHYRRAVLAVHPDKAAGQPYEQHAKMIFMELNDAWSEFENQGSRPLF

[10] = molecular target: Mitogen-activated protein kinase 1 (Homo sapiens) (UniProt P28482); assay: Inhibition of ERK2 (unknown origin) at 1 uM relative to control; values are per cent of control
[11] = molecular target: Mitogen-activated protein kinase kinase kinase kinase 1 (Homo sapiens) (UniProt Q92918); assay: Inhibition of HPK1 (unknown origin) at 1 uM relative to control; values are per cent of control
[12] = molecular target: Tyrosine-protein kinase Fyn (Homo sapiens) (UniProt P06241); assay: Inhibition of FYN (unknown origin) at 1 uM relative to control; values are per cent of control
Chain of Tyrosine-protein kinase Fyn (Homo sapiens) (P06241 2-537 limits assumed): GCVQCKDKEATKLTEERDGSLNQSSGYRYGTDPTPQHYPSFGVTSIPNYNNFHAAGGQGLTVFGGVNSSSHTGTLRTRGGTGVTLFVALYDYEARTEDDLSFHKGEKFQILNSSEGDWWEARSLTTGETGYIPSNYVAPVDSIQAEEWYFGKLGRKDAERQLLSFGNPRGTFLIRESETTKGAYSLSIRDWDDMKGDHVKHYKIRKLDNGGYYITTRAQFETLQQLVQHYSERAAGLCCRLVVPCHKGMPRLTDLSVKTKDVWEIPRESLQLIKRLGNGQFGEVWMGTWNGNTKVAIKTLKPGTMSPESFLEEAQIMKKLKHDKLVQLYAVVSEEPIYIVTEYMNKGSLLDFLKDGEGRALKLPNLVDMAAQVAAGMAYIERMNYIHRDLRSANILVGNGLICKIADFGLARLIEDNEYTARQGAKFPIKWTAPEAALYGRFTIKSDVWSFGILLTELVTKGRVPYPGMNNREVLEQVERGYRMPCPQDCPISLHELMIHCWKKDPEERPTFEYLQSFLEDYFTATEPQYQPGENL

Chain of Receptor-interacting serine/threonine-protein kinase 2 (Homo sapiens) (O43353 whole entry): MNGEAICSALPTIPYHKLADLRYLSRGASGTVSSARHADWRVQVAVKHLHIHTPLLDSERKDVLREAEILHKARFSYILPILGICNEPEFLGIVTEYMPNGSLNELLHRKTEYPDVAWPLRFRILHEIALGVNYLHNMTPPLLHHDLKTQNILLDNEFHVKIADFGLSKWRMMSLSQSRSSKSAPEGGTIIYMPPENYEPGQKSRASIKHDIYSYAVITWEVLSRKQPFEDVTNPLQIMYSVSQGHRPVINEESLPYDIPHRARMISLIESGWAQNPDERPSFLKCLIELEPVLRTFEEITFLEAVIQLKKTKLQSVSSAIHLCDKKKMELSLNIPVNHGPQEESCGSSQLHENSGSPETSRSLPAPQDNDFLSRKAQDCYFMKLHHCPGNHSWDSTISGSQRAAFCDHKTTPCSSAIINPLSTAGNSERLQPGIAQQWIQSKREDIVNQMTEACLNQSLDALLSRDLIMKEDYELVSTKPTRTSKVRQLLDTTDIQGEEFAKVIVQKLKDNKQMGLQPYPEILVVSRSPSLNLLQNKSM
Chain of Mitogen-activated protein kinase 14 (Homo sapiens) (Q16539 whole entry): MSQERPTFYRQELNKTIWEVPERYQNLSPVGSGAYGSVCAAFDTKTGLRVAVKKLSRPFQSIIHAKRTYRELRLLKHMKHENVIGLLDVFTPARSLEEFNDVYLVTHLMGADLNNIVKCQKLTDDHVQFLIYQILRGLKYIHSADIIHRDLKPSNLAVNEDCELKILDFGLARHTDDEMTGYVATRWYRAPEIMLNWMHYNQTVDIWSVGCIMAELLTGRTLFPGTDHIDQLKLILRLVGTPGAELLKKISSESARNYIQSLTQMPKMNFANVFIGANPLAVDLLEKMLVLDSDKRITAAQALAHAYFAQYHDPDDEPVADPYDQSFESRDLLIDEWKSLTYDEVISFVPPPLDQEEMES
Chain of Tyrosine-protein kinase ABL1 (Homo sapiens) (P00519 whole entry): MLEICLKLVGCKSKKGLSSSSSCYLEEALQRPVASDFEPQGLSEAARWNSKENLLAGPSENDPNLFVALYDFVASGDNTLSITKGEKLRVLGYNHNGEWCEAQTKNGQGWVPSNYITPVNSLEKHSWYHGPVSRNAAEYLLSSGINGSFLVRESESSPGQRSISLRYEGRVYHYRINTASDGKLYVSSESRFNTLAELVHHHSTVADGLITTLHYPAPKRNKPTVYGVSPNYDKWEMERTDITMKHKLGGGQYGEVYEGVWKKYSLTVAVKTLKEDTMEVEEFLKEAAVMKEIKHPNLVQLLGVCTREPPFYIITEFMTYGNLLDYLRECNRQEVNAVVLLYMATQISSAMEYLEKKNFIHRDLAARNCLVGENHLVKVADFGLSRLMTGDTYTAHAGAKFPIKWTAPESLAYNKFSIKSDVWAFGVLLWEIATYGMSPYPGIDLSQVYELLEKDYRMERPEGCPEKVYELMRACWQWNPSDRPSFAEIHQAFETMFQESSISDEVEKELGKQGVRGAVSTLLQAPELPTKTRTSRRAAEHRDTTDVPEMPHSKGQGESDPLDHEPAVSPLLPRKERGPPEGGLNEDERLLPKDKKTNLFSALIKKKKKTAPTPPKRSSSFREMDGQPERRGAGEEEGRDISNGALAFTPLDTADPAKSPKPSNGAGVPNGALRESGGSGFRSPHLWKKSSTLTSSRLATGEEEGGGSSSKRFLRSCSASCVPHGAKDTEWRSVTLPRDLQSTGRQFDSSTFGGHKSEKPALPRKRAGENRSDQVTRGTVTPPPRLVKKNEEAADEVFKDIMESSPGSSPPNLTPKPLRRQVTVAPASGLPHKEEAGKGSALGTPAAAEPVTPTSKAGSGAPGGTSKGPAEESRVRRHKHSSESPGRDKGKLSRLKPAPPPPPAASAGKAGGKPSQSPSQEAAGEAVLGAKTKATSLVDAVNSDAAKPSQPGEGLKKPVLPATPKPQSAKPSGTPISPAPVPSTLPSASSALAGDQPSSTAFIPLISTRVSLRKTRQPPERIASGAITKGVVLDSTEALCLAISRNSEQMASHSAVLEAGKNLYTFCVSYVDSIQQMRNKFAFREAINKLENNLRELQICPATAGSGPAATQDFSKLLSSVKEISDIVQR
Chain of Mast/stem cell growth factor receptor Kit (Homo sapiens) (P10721 whole entry): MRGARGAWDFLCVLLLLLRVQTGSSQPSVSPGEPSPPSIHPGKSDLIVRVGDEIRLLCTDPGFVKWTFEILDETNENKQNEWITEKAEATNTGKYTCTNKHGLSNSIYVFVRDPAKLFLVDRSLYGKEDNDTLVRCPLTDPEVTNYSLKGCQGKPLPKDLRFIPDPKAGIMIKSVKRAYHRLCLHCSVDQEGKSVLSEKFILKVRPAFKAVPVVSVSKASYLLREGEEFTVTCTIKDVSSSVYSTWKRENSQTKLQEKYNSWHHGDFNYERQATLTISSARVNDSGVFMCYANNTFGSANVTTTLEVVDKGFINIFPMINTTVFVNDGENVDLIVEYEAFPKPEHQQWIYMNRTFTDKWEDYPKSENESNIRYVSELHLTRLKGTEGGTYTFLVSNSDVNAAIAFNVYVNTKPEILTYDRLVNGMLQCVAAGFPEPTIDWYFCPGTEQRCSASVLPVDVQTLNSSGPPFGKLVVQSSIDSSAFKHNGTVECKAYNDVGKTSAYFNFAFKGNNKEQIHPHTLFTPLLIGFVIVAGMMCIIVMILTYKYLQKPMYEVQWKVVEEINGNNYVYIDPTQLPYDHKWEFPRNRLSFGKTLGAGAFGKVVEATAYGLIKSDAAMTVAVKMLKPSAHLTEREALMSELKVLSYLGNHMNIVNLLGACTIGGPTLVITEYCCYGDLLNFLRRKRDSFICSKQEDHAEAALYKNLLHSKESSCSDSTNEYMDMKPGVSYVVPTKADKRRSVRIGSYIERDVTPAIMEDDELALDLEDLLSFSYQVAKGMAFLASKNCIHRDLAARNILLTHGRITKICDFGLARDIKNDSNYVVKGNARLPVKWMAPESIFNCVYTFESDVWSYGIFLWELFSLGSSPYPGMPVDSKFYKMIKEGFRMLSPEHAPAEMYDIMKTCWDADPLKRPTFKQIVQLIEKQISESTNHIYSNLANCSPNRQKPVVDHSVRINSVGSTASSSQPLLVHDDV
Chain of Mitogen-activated protein kinase kinase kinase kinase 1 (Homo sapiens) (Q92918 whole entry, looked up): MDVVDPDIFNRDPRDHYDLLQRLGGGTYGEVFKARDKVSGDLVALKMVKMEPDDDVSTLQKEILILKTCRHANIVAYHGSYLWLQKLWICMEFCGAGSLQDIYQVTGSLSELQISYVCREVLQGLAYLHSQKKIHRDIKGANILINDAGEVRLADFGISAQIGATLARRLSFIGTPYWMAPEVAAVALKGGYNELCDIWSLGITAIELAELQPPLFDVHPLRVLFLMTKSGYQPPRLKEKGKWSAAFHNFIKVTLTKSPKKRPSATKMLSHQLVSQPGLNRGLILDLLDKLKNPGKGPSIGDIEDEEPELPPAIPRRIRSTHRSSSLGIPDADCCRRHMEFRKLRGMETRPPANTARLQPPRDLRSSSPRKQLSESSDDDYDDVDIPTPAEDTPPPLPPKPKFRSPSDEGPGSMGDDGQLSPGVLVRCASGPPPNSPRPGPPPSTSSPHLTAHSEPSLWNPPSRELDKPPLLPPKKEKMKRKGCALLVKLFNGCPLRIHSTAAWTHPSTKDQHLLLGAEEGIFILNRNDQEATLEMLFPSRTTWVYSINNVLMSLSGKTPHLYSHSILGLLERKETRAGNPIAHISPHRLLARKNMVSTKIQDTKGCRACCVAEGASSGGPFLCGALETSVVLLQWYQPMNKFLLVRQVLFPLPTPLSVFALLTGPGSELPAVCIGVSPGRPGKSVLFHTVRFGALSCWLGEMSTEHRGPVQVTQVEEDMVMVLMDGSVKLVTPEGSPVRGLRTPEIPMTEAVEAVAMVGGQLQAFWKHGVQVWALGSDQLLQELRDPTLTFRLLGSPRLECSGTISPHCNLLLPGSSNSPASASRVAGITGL
Chain of Mitogen-activated protein kinase 1 (Homo sapiens) (P28482 whole entry): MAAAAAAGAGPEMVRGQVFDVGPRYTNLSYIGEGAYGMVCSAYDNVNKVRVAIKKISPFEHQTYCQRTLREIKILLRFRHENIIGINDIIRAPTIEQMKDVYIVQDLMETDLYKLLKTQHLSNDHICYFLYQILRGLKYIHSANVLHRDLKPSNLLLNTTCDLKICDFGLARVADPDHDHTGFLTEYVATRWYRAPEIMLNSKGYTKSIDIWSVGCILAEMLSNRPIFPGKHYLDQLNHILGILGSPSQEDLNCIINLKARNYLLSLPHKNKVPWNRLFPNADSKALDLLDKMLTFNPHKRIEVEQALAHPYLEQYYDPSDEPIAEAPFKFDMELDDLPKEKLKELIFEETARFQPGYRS

Row | residual activity [1] [%] | residual activity [2] [%] | residual binding, % of control [3] [%] | residual activity [4] [%] | residual activity [5] [%] | residual activity [6] [%] | residual activity [7] [%] | residual activity [8] [%] | residual activity [9] [%] | residual activity [10] [%] | residual activity [11] [%] | residual activity [12] [%] | Compound
1 | 100 | 83 | 99 | 76 | 58 | 100 | 100 | 86 | 97 | 93 | 81 | 100 | CCOC(=O)c1sc(-c2ccncc2)nc1O
2 | 78 | 80 | 96 | 100 | 100 | 100 | 90 | 0.3 | 88 | 82 | 100 | 87 | COc1ccc(-c2nc(-c3ccnc(N)n3)sc2C(N)=O)c(Cl)c1

Row | Compound | residual activity [1] [%] | residual activity [2] [%] | residual binding, % of control [3] [%] | residual activity [4] [%] | residual activity [5] [%] | residual activity [6] [%] | residual activity [7] [%] | residual activity [8] [%] | residual activity [9] [%] | residual activity [10] [%] | residual activity [11] [%] | residual activity [12] [%]
3 | NC(=O)c1sc(-c2ccnc(N)n2)nc1-c1ccc(Cl)cc1Cl | 75 | 79 | 82 | 95 | 72 | 80 | 100 | 0.4 | 90 | 79 | 64 | 76
